PDI turbidity: inhibitors of human PDI, primary screen, biochemical, turbidity, single point, plate reader. Protein disulfide-isomerase (Homo sapiens), P07237. PDI insulin aggregation turbidity, A650, 90 min. inhibition, % at 10 µM. hit rate 0.052% among 350,000;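 active = mean inhibition across replicates of 30% or more, whatever share of single replicates reach that level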
Cneo AK release: Cryptococcus neoformans cell lysis inducers, primary screen, AK release luminescence, single concentration | AID 651654, 2012 | lysis activity, % at 15 µM | hit rate 0.2% among 360,000 | C. neoformans lysis, adenylate kinase release luminescence, 4 h; normalised: neutral wells 0, clomiphene wells 100;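 active = mean lysis activity across replicates of at least 80%, whatever share of replicates individually reach that level; inactive = mean lysis activity below 80%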
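Assay system: C. neoformans cells. Amount: yeast cell density of 5 × 10^6 cells/mL. Technique: AK luminescence. Buffer or medium: YPD. Times: static 4 h at 37 °C with compound, 1 h detection. Dosing: single-point compound dose. Read-out: lysis from increased AK signal.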
CFTR F508del cor: F508del CFTR correction, initial screen, CFBE line, single point; CFBE cells, YFP halide quenching; stimulated with forskolin plus potentiator P3; % fluorescence drop versus neutral controls; AID 720511, 2013; hit rate 0.36% among 350,000; activity (quench increase), % at 7.58 µM;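 active = mean added fluorescence quench of at least 8% versus neutral control, with both replicates also reaching 8%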;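 also: cells transiently co-express mutant CFTR-F508del with the halide-sensitive YFP; corrector assay measuring rescue of mutant channel to the surface after 24 h compound exposure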
DENV2 CPE rescue: inhibitors of DENV2 cytopathic effect, primary screen, cell-based, plate reader, single concentration; AID 651640, 2012; hit rate 1.7% among 350,000; DENV2-infected cells, cytopathic effect rescue; CPE inhibition, % at 9.99 µM; in the data active = CPE inhibition above about 20%, passing the limit was not always enough; tested in BHK-21 cells;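 also: 0% = median of neutral control wells and 100% = median of positive control wells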
ERp5 inh: inhibitors of ERp5-driven insulin aggregation, primary screen, biochemical, turbidity, absorbance 650 nm, single point; inhibition, % at 9.99 µM; hit rate 0.05% among 350,000; 90 min; Protein disulfide-isomerase A6 (Homo sapiens), Q15084;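 active = mean replicate inhibition above about 25%, with every replicate also reaching it, limit read from the data, passing the limit was not always enough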
Target sequence (Q15084 whole entry, looked up): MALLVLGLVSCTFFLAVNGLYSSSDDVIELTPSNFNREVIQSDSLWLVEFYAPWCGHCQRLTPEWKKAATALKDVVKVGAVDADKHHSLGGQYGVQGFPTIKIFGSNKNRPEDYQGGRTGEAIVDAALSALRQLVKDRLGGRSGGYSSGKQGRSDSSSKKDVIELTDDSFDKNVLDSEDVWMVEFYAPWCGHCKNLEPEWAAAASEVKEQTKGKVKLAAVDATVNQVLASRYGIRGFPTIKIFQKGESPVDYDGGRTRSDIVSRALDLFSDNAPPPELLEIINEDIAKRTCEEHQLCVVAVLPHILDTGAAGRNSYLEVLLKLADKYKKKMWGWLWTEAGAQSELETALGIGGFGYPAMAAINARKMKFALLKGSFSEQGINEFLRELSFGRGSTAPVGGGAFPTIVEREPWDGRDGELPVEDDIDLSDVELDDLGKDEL
C2C12 statin: suppressors of statin myotoxicity in C2C12 myotubes, primary screen, cell-based, single point, plate reader; C2C12 myotubes + simvastatin, ATP luminescence, 48 h; scaled: DMSO 0, geranylgeraniol control 100; AID 602340, 2012; rescue of ATP level, % at 7.49 µM; hit rate 0.78% among 330,000;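 active = mean ATP rescue above about 67%, or every replicate alone reaching that limit, limit read from the data, passing the limit was not always enough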;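 also: myotubes were challenged with 10 µM simvastatin during compound exposure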
Active calls of the source: *; . = no result shown; ! = not active in a repeat. Compounds with a hit are over-represented: about 2.3% of the library has one in this group of screens.

SMILES | PDI turbidity | Cneo AK release | CFTR F508del cor | DENV2 CPE rescue | ERp5 inh | C2C12 statin
COCCNC(=O)c1nn(-c2cc(OC)cc(OC)c2)c(=O)c2ccccc12 | -10 | 0 | . | . | . | 110*
CO[C@@H]1CN(C)C(=O)c2cc(NC(=O)Nc3c(C)noc3C)ccc2OC[C@@H](C)N(C)C[C@@H]1C | . | 1 | 9.6* | -6 | -5 | 1
Cc1cccc(-n2ncc3c2CCCC3NC(=O)C2(C(N)=O)CC2)c1C (stereo not given) | -3 | -1 | 2 | 3 | 6 | .
CN(C)CC(=O)N1[C@@H]2c3ccc(-c4ccc(F)cc4)c(=O)n3C[C@@H]2[C@@H](CO)[C@@H]1C(=O)NC1CCCC1 | . | 0 | -1 | 14 | 2 | 5
N#Cc1nc(-c2ccco2)oc1N1CCCC1 | -9 | . | . | . | . | 112*
Cc1ccccc1-c1ccc([C@H]2[C@@H](CO)N3CCCCN(C(=O)c4cccnc4)C[C@H]23)cc1 | . | 3 | 1 | 7 | -2 | -25
O=C(NCc1ccc2c(c1)OCO2)C(=O)NCC1OCCCN1S(=O)(=O)c1ccccc1 (stereo not given) | -2 | 0 | -1 | 41* | -3 | 4
O=C(NCc1ccccc1)C1=C[C@@H](c2ccc3c(c2)OCO3)C[C@@H](OCc2ccc(CO)cc2)O1 | 0 | 0 | 2 | 22*! | 13 | 5
CCCCn1cnc2c(SCCc3ccccc3)nc(N)nc21 | -6 | -3 | -3 | 1 | -1 | 99*
O=C(C[C@@H]1C=C[C@@H](NC(=O)C2CCC2)[C@@H](CO)O1)NC1CCC1 | . | 0 | -4 | 8 | -5 | 0
O=C(c1ccccc1)N1[C@@H](CO)[C@@H](c2ccccc2)C12CN(Cc1nccs1)C2 | . | . | 0 | 25* | -1 | .
C[C@@H]1CCCCO[C@@H](CN(C)C)[C@H](C)CN([C@@H](C)CO)C(=O)c2cc(NC(=O)NC3CCCCC3)ccc2O1 | . | . | 2 | . | . | 24
C[C@H]1CN([C@@H](C)CO)C(=O)c2cc(NC(=O)Cn3cnnn3)ccc2O[C@@H]1CN(C)Cc1ccc2c(c1)OCO2 | . | 3 | 0 | 0 | 7 | 4
O=C(CSc1nc2ccccc2c(=O)n1CC1CCCO1)Nc1ccccc1 (stereo not given) | -2 | 3 | 1 | -3 | -6 | 5
COCCNC(=O)C1(C)C=CC2(CCCCC2)N1C(=O)c1ccccc1 (stereo not given) | 9 | 0 | -1 | 6 | -2 | 3
C[C@H](CO)N1C[C@H](C)[C@@H](CN(C)C(=O)C2CCC2)Oc2ncc(-c3ccncc3)cc2C1=O | . | . | 0 | . | . | -5
CO[C@@H]1CN(C)C(=O)c2ccc(NC(=O)Nc3ccc(F)cc3)cc2OC[C@H](C)NC[C@@H]1C | . | 1 | . | 36* | 6 | 10
O=C(Cc1cccnc1)N[C@H]1CC[C@@H](CCn2cc(Cc3ccccc3)nn2)O[C@@H]1CO | . | 1 | -1 | 5 | -3 | 6
CO[C@@H]1CN(C)C(=O)c2ccc(NC(=O)Nc3ccccc3)cc2OC[C@H](C)N(CC2CC2)C[C@@H]1C | . | -5 | 3 | -3 | 0 | -12
c1cncc(-c2nc(NCc3ccco3)c3ccccc3n2)c1 | -7 | 7 | . | . | . | 94*
COCC(=O)Nc1ccc2c(c1)OC[C@@H](C)N(Cc1cncnc1)C[C@@H](C)[C@H](OC)CN(C)C2=O | . | . | 2 | 22* | -14 | .
CC(C)NC(=O)N(C)C[C@@H]1OCc2cnnn2CCCC(=O)N([C@@H](C)CO)C[C@@H]1C | . | -3 | -1 | 7 | 3 | -10

Screening results deposited in PubChem by Broad Institute.
